Laboratory results reported in PMC11871391 (Journal of Diabetes Investigation, 2024).

What was measured:
[1] = White individuals; cited from earlier work
[2] = tested on: Japanese individuals with type 1 diabetes; format: in vivo, human; conditions: weekly dosing interval at steady state, Japanese T1D
Outline: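 Steady-state clamps (target 6.7 mmol/L) ran 24–48 h and 150–168 h after the final weekly dose. Before the clamp, glucose had to stay within ±20% from 60 to 30 min prior, within ±10% in the last 30 min, and fluctuate ≤0.3 mmol/L in the final 10 min. GIR was Loess-smoothed (factor 0.25). A per-participant PK/PD model simulated the daily effect across the full week.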

insulin receptor = conditions: cited from earlier work
[3] = format: in vivo, human; conditions: weekly dosing interval at steady state, Japanese T1D
Outline: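 Japanese adults (20–64 y) with T1D got subcutaneous thigh doses once weekly around 20:00 for 8 weeks. The constant weekly dose was seven times the run-in daily glargine U100 dose, with glargine top-up in weeks 1–2. Blood was sampled from the first dose to 35 days after the last. Total serum drug (albumin-bound plus unbound) was measured by validated specific immunoassay. AUC was by linear trapezoid over 0–168 h; t½ was log(2)/λz by linear regression.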

[4] = tested on: Japanese individuals with type 1 diabetes; assay: Safety evaluation during treatment periods; format: in vivo, human; conditions: Japanese T1D; for rate of nocturnal Level 2 hypoglycemia / rate of overall Level 2 hypoglycemia (plasma glucose <3.0 mmol/L): glucose clamps excluded; for rate of overall Level 2 hypoglycemia (plasma glucose <3.0 mmol/L): from SMPG
Outline: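 Randomized crossover in Japanese adults with T1D: once-weekly test insulin for 8 weeks and once-daily glargine U100 for 14 days, both with bolus aspart. Safety covered AEs, vital signs, ECG, physical exam and laboratory tests, with clinically significant findings recorded as AEs. Hypoglycemia (Level 2, <3.0 mmol/L; Level 3, severe) and hyperglycemia (>16.7 mmol/L) were identified from SMPG. Events were expressed per patient-year of exposure and summarized descriptively.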

individuals with T1D = conditions: trials with degludec in T1D; cited from earlier work

For insulin icodec, the half-life [1] is given as “approximately 1 week”, the “day of maximum glucose-lowering effect” value [2] is given as “Day 2” and the “affinity for the insulin receptor” value (insulin receptor) is given as “low affinity”. The “day of maximum exposure” value [3] was “Day 1”, the “rate of hyperglycemia (plasma glucose >16.7 mmol/L)” value [4] was 33.6 episodes per PYE and the “severe (Level 3) hypoglycemic episodes” value [4] was “no severe (Level 3) hypoglycemic episodes”. For the same substance, the “rate of nocturnal Level 2 hypoglycemia” value [4] was 7.8 episodes per PYE and the “rate of overall Level 2 hypoglycemia (plasma glucose <3.0 mmol/L)” value [4] was 37.3 episodes per PYE.
In the case of “insulin glargine U100 [reference compound]”, the “rate of hyperglycemia (plasma glucose >16.7 mmol/L)” value [4] is reported as 36.5 episodes per PYE, the “severe (Level 3) hypoglycemic episodes” value [4] is reported as “no severe (Level 3) hypoglycemic episodes” and the “rate of nocturnal Level 2 hypoglycemia” value [4] is reported as 9.4 episodes per PYE. For the same substance, the “rate of overall Level 2 hypoglycemia (plasma glucose <3.0 mmol/L)” value [4] was 30.6 episodes per PYE.
For insulin degludec, the “rate of clinically significant or severe hypoglycemia previously reported” value (individuals with T1D) is given as 42.5–88.3 episodes per PYE.
